Laboratory results reported in ChEMBL document CHEMBL1140069, “In vitro antifungal activity of polyfunctionalized 2-(hetero)arylquinolines prepared through imino Diels-Alder reactions” (2008).
≈ marks a conversion by molar mass, not a printed value.

Columns and labels:
Format in all cases: functional
Aspergillus flavus = assay: Antifungal activity against Aspergillus flavus ATCC 9170 after 48 hrs by broth microdilution technique; details: ATCC 9170, 48 h
Outline: (§1)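 CLSI broth microdilution: M-27 A2 for yeasts and M-38 A for filamentous fungi. Medium is RPMI-1640 buffered to pH 7.0 with MOPS. Compound is diluted twofold from 250 to 0.98, final DMSO ≤2%. Inoculum is 1–5 × 10³ CFU/mL. Plates are incubated at 35 °C in a moist, dark chamber and read visually at 48 h. MIC100 is the lowest concentration giving total growth inhibition versus drug-free control.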

Nannizzia gypsea = assay: Antifungal activity against Microsporum gypseum C115 after 48 hrs by broth microdilution technique; outline: as §1
[1] = test system: Trichophyton mentagrophytes; assay: Antifungal activity against Trichophyton mentagrophytes ATCC 9972 after 48 hrs by broth microdilution technique; details: ATCC 9972, 48 h; outline: as §1
Candida albicans [2] = assay: Antimicrobial activity against Candida albicans ATCC 10231 at 100 ug/ml after 24 hrs; details: ATCC 10231, 24 h
Outline: (§2)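 Growth-inhibition microplate test. Strains are grown on Sabouraud-chloramphenicol agar for 48 h at 30 °C, and inoculum is added to RPMI-1640 containing compound at a final 100–6.25, with DMSO ≤2%. Each strain has a growth control (same DMSO, no compound) and a sterility control.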

Candida albicans [3] = assay: Antimicrobial activity against Candida albicans ATCC 10231 at 50 ug/ml after 24 hrs; details: ATCC 10231, 24 h; outline: as §2
Candida albicans [4] = assay: Antimicrobial activity against Candida albicans ATCC 10231 at 6.25 ug/ml after 24 hrs; details: ATCC 10231, 24 h; outline: as §2
Cryptococcus neoformans [5] = assay: Antimicrobial activity against Cryptococcus neoformans IM 972724 isolate at 6.25 ug/ml after 48 hrs
Outline: (§3)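 Clinical Cryptococcus isolates kept on Sabouraud-dextrose agar slopes; inoculum 1–5 × 10³ CFU/mL. Quinoline DMSO stocks were diluted in RPMI-1640 to final 100–6.25 µg/mL, with DMSO ≤2%. An equal volume of inoculum was added (200 µL per well). Run in triplicate.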

Cryptococcus neoformans [6] = assay: Antimicrobial activity against Cryptococcus neoformans ATCC 32264 at 100 ug/ml after 48 hrs; details: ATCC 32264, 48 h
Outline: (§4)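 Percent growth inhibition in 96-well microplates. Compound stocks in DMSO (≤2%) were diluted in RPMI-1640 to final 100–6.25 µg/mL, and 100 µL inoculum was added (final 200 µL). Controls were a growth well (inoculum with matching DMSO, no compound) and a sterility well (no inoculum). Inhibition was calculated against growth and sterility wells.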

Cryptococcus neoformans [7] = assay: Antimicrobial activity against Cryptococcus neoformans ATCC 32264 at 50 ug/ml after 48 hrs; details: ATCC 32264, 48 h; outline: as §4
Cryptococcus neoformans [8] = assay: Antimicrobial activity against Cryptococcus neoformans IM 972724 isolate at 50 ug/ml after 48 hrs; outline: as §3
Cryptococcus neoformans [9] = assay: Antimicrobial activity against Cryptococcus neoformans IM 042074 isolate at 100 ug/ml after 48 hrs; outline: as §4
Cryptococcus neoformans [10] = assay: Antimicrobial activity against Cryptococcus neoformans IM 042074 isolate at 50 ug/ml after 48 hrs; outline: as §4
Cryptococcus neoformans [11] = assay: Antimicrobial activity against Cryptococcus neoformans IM 042074 isolate at 12.5 ug/ml after 48 hrs; outline: as §4
Cryptococcus neoformans [12] = assay: Antimicrobial activity against Cryptococcus neoformans IM 042074 isolate at 6.25 ug/ml after 48 hrs; outline: as §4
Cryptococcus neoformans [13] = assay: Antimicrobial activity against Cryptococcus neoformans IM 983036 isolate at 50 ug/ml after 48 hrs; outline: as §3
Cryptococcus neoformans [14] = assay: Antimicrobial activity against Cryptococcus neoformans IM 983036 isolate at 25 ug/ml after 48 hrs; outline: as §3
Cryptococcus neoformans [15] = assay: Antimicrobial activity against Cryptococcus neoformans IM 983036 isolate at 12.5 ug/ml after 48 hrs; outline: as §3
Cryptococcus neoformans [16] = assay: Antimicrobial activity against Cryptococcus neoformans IM 00319 isolate at 50 ug/ml after 48 hrs; outline: as §4
Cryptococcus neoformans [17] = assay: Antimicrobial activity against Cryptococcus neoformans IM 00319 isolate at 25 ug/ml after 48 hrs; outline: as §4
Cryptococcus neoformans [18] = assay: Antimicrobial activity against Cryptococcus neoformans IM 00319 isolate at 12.5 ug/ml after 48 hrs; outline: as §4
Cryptococcus neoformans [19] = assay: Antimicrobial activity against Cryptococcus neoformans IM 972751 isolate at 100 ug/ml after 48 hrs; outline: as §3
Cryptococcus neoformans [20] = assay: Antimicrobial activity against Cryptococcus neoformans IM 972751 isolate at 50 ug/ml after 48 hrs; outline: as §3
Cryptococcus neoformans [21] = assay: Antimicrobial activity against Cryptococcus neoformans IM 972751 isolate at 25 ug/ml after 48 hrs; outline: as §3
Cryptococcus neoformans [22] = assay: Antimicrobial activity against Cryptococcus neoformans IM 972751 isolate at 12.5 ug/ml after 48 hrs; outline: as §3
Cryptococcus neoformans [23] = assay: Antimicrobial activity against Cryptococcus neoformans IM 031631 isolate at 100 ug/ml after 48 hrs; outline: as §4
Cryptococcus neoformans [24] = assay: Antimicrobial activity against Cryptococcus neoformans IM 031631 isolate at 25 ug/ml after 48 hrs; outline: as §4
Cryptococcus neoformans [25] = assay: Antimicrobial activity against Cryptococcus neoformans IM 031631 isolate at 6.25 ug/ml after 48 hrs; outline: as §4
Cryptococcus neoformans [26] = assay: Antimicrobial activity against Cryptococcus neoformans IM 031706 isolate at 50 ug/ml after 48 hrs; outline: as §4
Cryptococcus neoformans [27] = assay: Antimicrobial activity against Cryptococcus neoformans IM 031706 isolate at 6.25 ug/ml after 48 hrs; outline: as §4
Cryptococcus neoformans [28] = assay: Antimicrobial activity against Cryptococcus neoformans IM 961951 isolate at 50 ug/ml after 48 hrs; outline: as §3
Cryptococcus neoformans [29] = assay: Antimicrobial activity against Cryptococcus neoformans IM 961951 isolate at 25 ug/ml after 48 hrs; outline: as §3
Cryptococcus neoformans [30] = assay: Antimicrobial activity against Cryptococcus neoformans IM 961951 isolate at 12.5 ug/ml after 48 hrs; outline: as §4
Cryptococcus neoformans [31] = assay: Antimicrobial activity against Cryptococcus neoformans IM 961951 isolate at 6.25 ug/ml after 48 hrs; outline: as §3
Cryptococcus neoformans [32] = assay: Antimicrobial activity against Cryptococcus neoformans IM 052470 isolate at 100 ug/ml after 48 hrs; outline: as §4
Cryptococcus neoformans [33] = assay: Antimicrobial activity against Cryptococcus neoformans IM 052470 isolate at 25 ug/ml after 48 hrs; outline: as §4
Cryptococcus neoformans [34] = assay: Antimicrobial activity against Cryptococcus neoformans ATCC 32264 at 12.5 ug/ml after 48 hrs; details: ATCC 32264, 48 h; outline: as §4
Cryptococcus neoformans [35] = assay: Antimicrobial activity against Cryptococcus neoformans ATCC 32264 at 6.25 ug/ml after 48 hrs; details: ATCC 32264, 48 h; outline: as §4
Cryptococcus neoformans [36] = assay: Antimicrobial activity against Cryptococcus neoformans IM 983040 isolate at 100 ug/ml after 48 hrs; outline: as §3
Cryptococcus neoformans [37] = assay: Antimicrobial activity against Cryptococcus neoformans IM 983040 isolate at 50 ug/ml after 48 hrs; outline: as §3
Cryptococcus neoformans [38] = assay: Antimicrobial activity against Cryptococcus neoformans IM 983040 isolate at 25 ug/ml after 48 hrs; outline: as §3
Cryptococcus neoformans [39] = assay: Antimicrobial activity against Cryptococcus neoformans IM 983040 isolate at 12.5 ug/ml after 48 hrs; outline: as §3
Cryptococcus neoformans [40] = assay: Antimicrobial activity against Cryptococcus neoformans IM 972724 isolate at 100 ug/ml after 48 hrs; outline: as §3
Cryptococcus neoformans [41] = assay: Antimicrobial activity against Cryptococcus neoformans IM 052470 isolate at 6.25 ug/ml after 48 hrs; outline: as §4

MIC (Aspergillus flavus): 50 µg/mL (≈ 242 µM)
MIC (Nannizzia gypsea): 50 µg/mL (≈ 242 µM)
MIC [1]: 50 µg/mL (≈ 242 µM)
Compound: c1ccc2nc(-c3ccncc3)ccc2c1
inhibition at 100 µg/mL (Candida albicans [2]): 100%
inhibition at 50 µg/mL (Candida albicans [3]): 73%
inhibition at 6.25 µg/mL (Candida albicans [4]): 19%
inhibition at 6.25 µg/mL (Cryptococcus neoformans [5]): 0%
inhibition at 100 µg/mL (Cryptococcus neoformans [6]): 100%
inhibition at 50 µg/mL (Cryptococcus neoformans [7]): 100%
inhibition at 50 µg/mL (Cryptococcus neoformans [8]): 23%
inhibition at 100 µg/mL (Cryptococcus neoformans [9]): 92%
inhibition at 50 µg/mL (Cryptococcus neoformans [10]): 87%
inhibition at 12.5 µg/mL (Cryptococcus neoformans [11]): 76%
inhibition at 6.25 µg/mL (Cryptococcus neoformans [12]): 68%
inhibition at 50 µg/mL (Cryptococcus neoformans [13]): 69%
inhibition at 25 µg/mL (Cryptococcus neoformans [14]): 45%
inhibition at 12.5 µg/mL (Cryptococcus neoformans [15]): 20%
inhibition at 50 µg/mL (Cryptococcus neoformans [16]): 80%
inhibition at 25 µg/mL (Cryptococcus neoformans [17]): 52%
inhibition at 12.5 µg/mL (Cryptococcus neoformans [18]): 32%
inhibition at 100 µg/mL (Cryptococcus neoformans [19]): 98%
inhibition at 50 µg/mL (Cryptococcus neoformans [20]): 20%
inhibition at 25 µg/mL (Cryptococcus neoformans [21]): 9%
inhibition at 12.5 µg/mL (Cryptococcus neoformans [22]): 0%
inhibition at 100 µg/mL (Cryptococcus neoformans [23]): 100%
inhibition at 25 µg/mL (Cryptococcus neoformans [24]): 57%
inhibition at 6.25 µg/mL (Cryptococcus neoformans [25]): 12%
inhibition at 50 µg/mL (Cryptococcus neoformans [26]): 69%
inhibition at 6.25 µg/mL (Cryptococcus neoformans [27]): 21%
inhibition at 50 µg/mL (Cryptococcus neoformans [28]): 89%
inhibition at 25 µg/mL (Cryptococcus neoformans [29]): 78%
inhibition at 12.5 µg/mL (Cryptococcus neoformans [30]): 34%
inhibition at 6.25 µg/mL (Cryptococcus neoformans [31]): 4%
inhibition at 100 µg/mL (Cryptococcus neoformans [32]): 99%
inhibition at 25 µg/mL (Cryptococcus neoformans [33]): 53%
inhibition at 12.5 µg/mL (Cryptococcus neoformans [34]): 90%
inhibition at 6.25 µg/mL (Cryptococcus neoformans [35]): 83%
inhibition at 100 µg/mL (Cryptococcus neoformans [36]): 45%
inhibition at 50 µg/mL (Cryptococcus neoformans [37]): 34%
inhibition at 25 µg/mL (Cryptococcus neoformans [38]): 12%
inhibition at 12.5 µg/mL (Cryptococcus neoformans [39]): 0%
inhibition at 100 µg/mL (Cryptococcus neoformans [40]): 74%
inhibition at 6.25 µg/mL (Cryptococcus neoformans [41]): 0%
